# Results: publication PMC5161541 (Nuclear medicine and biology, 2016)
# How the values were obtained:
# [1] = biological target: vesicular acetylcholine transporter (VAChT); conditions: read-out: apparent affinity for VAChT in vitro; cited from earlier work
# [2] = system: σ1 receptors; conditions: cited from earlier work
# [3] = biological target: cannabinoid receptor type 2 (CB2); conditions: cited from earlier work
# [4] = system: cerebral σ1 receptors; conditions: over 30 h, SPECT; cited from earlier work
# [5] = biological target: T1, σ1 receptors (Mus musculus, UniProt O55242); experiment: Competition binding against [3H]-PTZ in mouse brain membranes; conditions: read-out: Sigma-1 Ki; [3H]-PTZ, mouse brain membranes; mean ± SEM, n = 4
# T1 sequence (O55242 whole entry): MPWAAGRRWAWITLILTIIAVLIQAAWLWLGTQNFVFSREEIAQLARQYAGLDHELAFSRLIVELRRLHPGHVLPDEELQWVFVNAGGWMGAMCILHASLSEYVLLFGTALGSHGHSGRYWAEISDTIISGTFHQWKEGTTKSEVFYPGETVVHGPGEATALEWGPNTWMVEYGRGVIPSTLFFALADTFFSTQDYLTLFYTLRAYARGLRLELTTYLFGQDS
# [6] = biological target: T1, σ1 receptors; format: binding
# [7] = TCA protein precipitation assay of plasma protein binding; format: in vitro ADME, mouse; conditions: for Protein Binding: mouse plasma, 37 °C, 30 min, TCA precipitation, n = 9
# Method in brief: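 Radioiodinated test compound incubated in commercial mouse plasma at 37 °C for 30 min. Proteins then precipitated with cold 10% TCA / 5% HCl to measure protein-bound radioactivity.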
# [8] = Radiometabolite analysis of tissue extracts and urine by HPLC; format: in vivo, CD-1 mouse; conditions: for Radiometabolites Whole Brain, 60 min: mouse, in vivo
# Method in brief: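 Organs from i.v.-dosed mice, given more radioactivity than in pharmacokinetic studies, counted and homogenized in methanol/acetonitrile/water containing DTG (100 μM). Homogenates centrifuged, with a radioactivity balance taken for extracts and pellets. Extracts diluted with water and filtered (0.45 μm) for radio-HPLC. Urine only diluted with mobile phase and filtered.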
# [9] = Lipophilicity, shake-flask n-octanol / buffer pH 7.4; format: physicochemical
# Method in brief: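 Shake-flask method: radiolabeled test compound partitioned between equal volumes of n-octanol and aqueous buffer pH 7.4, each presaturated with the other. Vortexed, then centrifuged. Each layer sampled in duplicate or triplicate and counted. Counts normalized per g or per mL, and the concentration ratio converted to Log D7.4.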
# [10] = biological target: T1, σ1 receptors; experiment: Calculated binding potential; conditions: single trial, protein assumed 5% of brain tissue
# Method in brief: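 The Scatchard Y-intercept, as Bound/Free in (fmol/mg protein)/nM from the in vitro mouse brain membrane saturation experiment, was converted to tissue-concentration units assuming protein is 5% of brain tissue. This gave binding potential for a single trial.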
# [11] = biological target: T1, σ1 receptors; experiment: In vivo specific binding and blocking by pretreatment with σ receptor ligands
# [12] = Temporal biodistribution after i.v. radioligand in CD-1 mice; format: in vivo, CD-1 mouse
# Method in brief: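 Radioligand given i.v. to male CD-1 mice, with tissues sampled from 5 min to 24 h. Uptake expressed as %ID/g. Clearance half-lives from heart and lung obtained by monoexponential decay fitting.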
# [13] = biological target: T1, σ1 receptors; experiment: "Hot" saturation binding in mouse brain membranes
# Method in brief: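 "Hot" saturation: mouse brain membranes incubated with increasing radioligand concentrations until steady-state binding. Non-specific binding determined in parallel at each concentration with a competing non-radioactive ligand. Specific binding fitted by nonlinear regression to the one-site mass-action equation to give Kd and Bmax. Bound/Free expressed as (fmol/mg protein)/nM for the Scatchard plot. Single experiment.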
# [14] = listed as [^125I]-E-IA-BF-PIPZE
# [15] = 15 min, defined by BD1063 5 μmol / kg i.v.
structure (smiles),measurement,setting,value
"COc1ccc(CCN2CCN(CCCc3ccccc3)CC2)cc1OC [SA4503, 1-[2-(3,4-dimethoxyphenyl)ethyl]-4-(3-phenylpropyl)piperazine]",Ki,[1],50 nM
COc1ccc(CCN2CCN(CCCc3ccccc3)CC2)cc1 [YZ-067],σ1 receptor affinity relative to SA4503,[2],improved affinity
CCCCCCC(C)(C)c1ccc([C@@H]2C[C@H](O)CC[C@H]2CCCO)c(O)c1 [[^3H]-CP55940],Kd,[3],1.5 nM
"N#Cc1ccc(OCC2CCN(CC=CI)CC2)cc1 [[^123I]-TPCNE, [^123I]-1-(iodopropen-2-yl)-4-[(4-cyanophenoxy)methyl]piperidine]",Ki,[2]; read-out: apparent affinity (Ki) for σ1 sites in vitro,0.67 nM
"N#Cc1ccc(OCC2CCN(CC=C[123I])CC2)cc1 [[^123I]-TPCNE, [^123I]-1-(iodopropen-2-yl)-4-[(4-cyanophenoxy)methyl]piperidine]",clearance from human brain,[4],no clearance
"I/C=C/CN1CCN(CCc2ccc3c(c2)CCO3)CC1 [[^125I]-E-IA-BF-PE-PIPZE, [^125I]-(E)-1-(2-(2,3-dihydrobenzofuran-5-yl)ethyl)-4-(iodoallyl)piperazine]",Ki,[5],0.43 nM
same,Kd,"[6]; read-out: kinetically determined Kd (koff / kon), from rate constants",0.042 nM
"[125I]/C=C/CN1CCN(CCc2ccc3c(c2)CCO3)CC1 [[^125I]-E-IA-BF-PE-PIPZE, [^125I]-(E)-1-(2-(2,3-dihydrobenzofuran-5-yl)ethyl)-4-(iodoallyl)piperazine]",increase of protein binding with respect to [125I]-E-IA-DM-PE-PIPZE,[7],50%
same,Protein Binding,[7],71 ± 0.3%
same,Protein Binding,[7]; [14],71.2 ± 0.3%
same,"extractable radioactivity, liver",[8]; 60 min,80%
same,urinary radioactivity as polar metabolites,[8]; 60 min,99%
same,radioactivity in brain tissue from intact radioligand,"[8]; 60 min, 100 μCi i.v.",About 99%
same,"Radiometabolites Whole Brain, 60 min",[8],1%
same,"Radiometabolites Whole Brain, 60 min",[8]; [14],1%
same,fold higher lipophilicity than [125I]-E-IA-DM-PE-PIPZE,[9],2.8 fold
same,Log D7.4,"[9]; n-octanol / buffer pH 7.4, n = 5",2.69 ± 0.28
same,Binding Potential (BP),[10],97
same,specific radioligand binding in brain,[11]; [15],75%
same,specific radioligand binding in heart,[11]; [15],87%
same,specific radioligand binding in lung,[11]; [15],87%
same,specific radioligand binding in muscle,[11]; [15],61%
same,"radioactivity in the blood, controls","[11]; 60 min, saline-treated control group",0.38 ± 0.09 %ID / g
same,"Non-Specific binding Whole Brain, 30 min","[11]; mouse, in vivo, 0.5 h",0.89 %ID /g
same,"Specific binding Whole Brain, 30 min","[11]; mouse, in vivo, 0.5 h",4.90 %ID /g
same,"Non-Specific binding Whole Brain, 60 min","[11]; mouse, in vivo, 1 h",0.60 %ID /g
same,"Specific binding Whole Brain, 60 min","[11]; mouse, in vivo, 1 h",5.38 %ID /g
same,"Non-Specific binding Whole Brain, 240 min","[11]; mouse, in vivo, 4 h",0.34 %ID /g
same,"Specific binding Whole Brain, 240 min","[11]; mouse, in vivo, 4 h",4.14 %ID /g
same,"Specific / Non-Specific Whole Brain, 30 min",[11]; ratio of %ID /g values,5.5
same,"Specific / Non-Specific Whole Brain, 60 min",[11]; ratio of %ID /g values,9.0
same,"Specific / Non-Specific Whole Brain, 240 min",[11]; ratio of %ID /g values,12
same,"Specific / Non-Specific Whole Brain, 240 min","[11]; ratio of %ID /g values, listed as [^125I]-E-IA-BF-PIPZE",12.2
same,kobs,"[6]; 0.16 nM radioligand, 37 °C",0.016 ± 0.002 min⁻¹
same,time to steady-state binding,"[6]; 0.16 nM radioligand, 37 °C",~180 min
same,koff,"[6]; 0.16 nM radioligand, 37 °C, haloperidol-initiated dissociation",5.5e-05 ± 5e-06 s⁻¹
same,blood level,[12]; 5 min,0.31 ± 0.03 %ID / g
same,radioactivity in the eye,[12]; 5 min,2.01 ± 0.13 %ID / g
same,brain uptake,"[12]; 5 min, i.v., mean ± SD",6.14 ± 0.94 %ID / g
same,peak brain uptake,"[12]; 15 min, i.v., mean ± SD",6.56 ± 1.23 %ID / g
same,brain uptake,[12]; 4 h,4.48 ± 0.22 %ID / g
same,blood level,[12]; 24 h,0.08 ± 0.01 %ID / g
same,brain uptake,[12]; 24 h,0.76 ± 0.091 %ID / g
same,clearance t½ from lung,"[12]; monoexponential decay, r^2 0.88",1.73 h
same,clearance t½ from heart,"[12]; monoexponential decay, r^2 0.90",1.98 h
same,initial whole brain uptake,"[12]; mouse, in vivo",> 6 % injected dose / g
same,"uptake in heart relative to brain, higher by","[12]; mouse, in vivo",50%
same,uptake in lung compared to brain,"[12]; mouse, in vivo",5 fold
same,Bound / Free Y-intercept,"[13]; (fmol / mg protein) / nM, single experiment",1942
same,fold higher affinity from rate constants compared to saturation binding,[13]; Kd 0.042 nM vs […],5.7 fold
same,fold higher σ1 receptor affinity than [125I]-E-IA-DM-PE-PIPZE,"[13]; measured Kd, mouse brain membranes",16 fold
same,Bmax,"[13]; mouse brain membranes, 37 °C, 180 min, four trials, listed as [^125I]-E-IA-BF-PIPZE",472 ± 13 fmol / mg protein
